ROMK primary: ROMK potassium channel modulators, primary screen, cell-based, thallium flux, MLSMR library; ATP-sensitive inward rectifier potassium channel 1 (Homo sapiens), P48048; Tet-inducible ROMK, thallium flux fluorescence; actives lie on both sides; B-score at 10 µM; hit rate 2% among 130,000; AID 1918, 2009;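 active means signal ratio slope over the read window, or its plate-corrected B-score, at least 3 SD from the plate mean, either direction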;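 further: B-score of the F/F0 ratio slope over 7 to 12 s after thallium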
Target sequence (P48048 whole entry, looked up): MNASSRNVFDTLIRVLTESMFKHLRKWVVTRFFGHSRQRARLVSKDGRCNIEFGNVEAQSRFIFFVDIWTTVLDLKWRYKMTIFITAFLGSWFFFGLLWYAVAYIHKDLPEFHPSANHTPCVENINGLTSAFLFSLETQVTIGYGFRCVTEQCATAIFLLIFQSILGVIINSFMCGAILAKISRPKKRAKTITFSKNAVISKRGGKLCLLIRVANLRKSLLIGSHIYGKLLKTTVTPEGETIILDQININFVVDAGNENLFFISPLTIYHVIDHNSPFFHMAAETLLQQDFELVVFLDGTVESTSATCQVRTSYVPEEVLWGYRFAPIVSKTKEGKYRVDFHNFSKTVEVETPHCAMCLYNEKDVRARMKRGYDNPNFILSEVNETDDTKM
Diaph inh CS: diaphorase inhibitors and chemical oxidizers, primary screen, counter-screen for diaphorase-coupled primary assays, biochemical, uHTS, resorufin fluorescence | diaphorase resazurin-to-resorufin fluorescence, NADH, 16 min; bacterial (C. kluyveri) enzyme, not human | inhibition, % at 20 µM | hit rate 0.69% among 190,000;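 active means primary screen inhibition at 20 µM above a set limit, cut at about 50% in these data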;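 further: plate controls were DMSO with full reaction for no effect and wells lacking NADH for full effect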
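Assay system: diaphorase enzyme from Clostridium kluyveri. Quantity: enzyme working solution with 0.14 U/mL diaphorase. Schedule: reaction incubation of 16 min at room temperature. Technique: resorufin fluorescence, excitation 544 nm, emission 590 nm. Controls: No-NADH positive control and DMSO neutral control.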
Lmaj promast: Leishmania major promastigote growth inhibition, primary screen; Leishmania major promastigotes, resazurin fluorescence viability; inhibition, % at 10 µM; hit rate 9% among 200,000; in the data active means inhibition above about 50%;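 further: promastigotes grown with compound for 44 hours at 28 °C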
Diaph act CS: compounds boosting diaphorase resazurin reduction – biochemical, uHTS, resorufin fluorescence, counter-screen for diaphorase-coupled primary assays, primary screen; Diaphorase/resazurin coupled assay, 16 min; stronger effect = higher value; 1 = vehicle wells, 0 = NADH-free wells; activation factor at 20 µM; hit rate 0.005% among 190,000; AID 1229, 2008;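 active means diaphorase activity raised at least twofold by the compound at 20 µM; inactive means activation factor below 2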
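Test system: Clostridium kluyveri diaphorase, purified enzyme; input: enzyme 0.07 U/mL final; buffer or medium: 50 mM HEPES pH 7.4 with 4.542 mM MgCl2, 0.005% Tween 20; also added: 0.114 mM NADH and 0.1 mM resazurin, final amounts; schedule: 16 min enzyme reaction, ambient temperature; technique: fluorescence of resorufin, 544 nm excitation, 590 nm emission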
KCC2 mod: KCC2 cotransporter modulators, thallium flux, primary screen, cell-based, HEK293 KCC2, FluoZin-2 fluorescence, MLSMR; Solute carrier family 12 member 5 (Homo sapiens), Q9H2X9; KCC2 cells, thallium flux FluoZin-2 fluorescence; B-score of Tl+ flux slope (higher = more flux/activation; lower = inhibition) at 10 µM; hit rate 2.2% among 190,000;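 active means thallium flux slope and its plate-corrected score both differing from the plate sample mean at a set confidence after two filtering rounds, in either direction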;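 further: slope of fluorescence scaled to starting intensity during 10 to 20 s after thallium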
WT yeast gro inh: growth inhibition of WT strain, primary screen, mitochondrial fusion inhibitor project, WT and mutant strains, chemical genetic; mitochondrial fusion phenotypic screen; inhibition, % at 10 µM; hit rate 2.1% among 190,000; AID 1362, 2008; in the data active means inhibition above about 58%; tested in S. cerevisiae
KCC2 sec1: KCC2 modulators in sodium-free buffer, confirmation, cell-based, HEK293 KCC2, thallium flux, secondary assay | shares compounds with KCC2 mod | FluoZin2 fluorescence; stronger effect = higher value | normalised thallium flux (F/F0 slope) at 10 µM | hit rate 15% among 3,700 | AID 1713, 2009;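 active means thallium flux slope above the same plate's solvent-only control mean plus 3 SD; inconclusive means the two replicate wells disagree; inactive means no significant difference from solvent-only control wells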
KCC2 bumet counter: thallium flux persisting under bumetanide in KCC2 cells, confirmation, counter-screen for KCC2 modulator project, cell-based, HEK293 KCC2, FluoZin2, secondary assay 3; shares compounds with KCC2 mod; HEK293-KCC2 + bumetanide/ouabain; stronger effect = higher value; normalized thallium flux at 10 µM; hit rate 49% among 3,700; AID 1714, 2009;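 active means thallium entry rate above the same plate's blocked-transporter control wells by more than 3 SD; inconclusive means the two repeat wells disagree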;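 further: raw slope of fluorescence over initial fluorescence between 10 and 20 s after thallium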
KCC2 secondary2: KCC2 modulators without ouabain present, confirmation, cell-based, HEK293 KCC2, thallium flux, FluoZin2, secondary assay 2 | shares compounds with KCC2 mod | thallium flux FluoZin2 fluorescence; actives lie on both sides; F/F0 rise rate, 10–20 s post-thallium | normalized thallium flux at 10 µM | hit rate 23% among 3,700 | AID 1715, 2009;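 active means thallium flux slope more than 3 SD above or below the plate's solvent-only control mean, mostly below; inconclusive means the two repeat wells disagreed; inactive means no significant shift from solvent-only controls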;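 further: raw slope with 0.1% DMSO as baseline and bumetanide as block control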
HEK293 Tl flux: thallium flux modulation in parental HEK cells, confirmation, counter-screen for KCC2 modulator project, cell-based, counterscreen 1; shares compounds with KCC2 mod; hit rate 46% among 3,700; HEK293 parental cells, thallium flux FluoZin2, ouabain; baseline-ratio fluorescence slope, 10–20 s after thallium; thallium flux rate (normalised fluorescence) at 10 µM;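 active means thallium flux rate significantly above the same plate's solvent-only control wells, beyond their mean plus 3 SD; inconclusive means the two replicate wells gave conflicting results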
KCC2 retest ouab: KCC2 inhibitors and activators, ouabain retest, confirmation, HEK-KCC2 cells | hit rate 48% among 3,700 | raw Tl+ flux slope (below DMSO = inhibition, above = activation) at 10 µM | HEK293-KCC2, thallium flux FluoZin2 fluorescence; bidirectional: low = inhibitor, high = activator | shares compounds with KCC2 mod | AID 1717, 2009;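 active means thallium flux slope beyond 3 SD from same-plate DMSO control mean in most replicates, usually higher, sometimes lower; inconclusive means repeat tests gave conflicting results; inactive means no significant difference from controls in most replicates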;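 further: slope of initial-normalized fluorescence between seconds 10 and 20 after thallium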
HEK counter2: native HEK Tl+ uptake effects, second counter-screen – HEK cells, counterscreen 2, counter-screen for KCC2 modulator project, confirmation. hit rate 33% among 3,700. thallium flux slope at 10 µM. AID 1718, 2009. HEK293 parental, thallium flux FluoZin-2 fluorescence slope. shares compounds with KCC2 mod;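 active means thallium flux slope above the same plate's solvent-control mean plus 3 SD in both duplicate wells; inconclusive means duplicate wells that disagreed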;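 further: run without ouabain in cells lacking the KCC2 cotransporter; slope of fluorescence scaled to its starting value between 10 and 20 s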
Numbers without * were called inactive; i = inactive; ? = inconclusive; . = not tested or not shown. Most compounds without a hit are left out; they make up all but 12% or so of the library.

SMILES | ROMK primary | Diaph inh CS | Lmaj promast | Diaph act CS | KCC2 mod | WT yeast gro inh | KCC2 sec1 | KCC2 bumet counter | KCC2 secondary2 | HEK293 Tl flux | KCC2 retest ouab | HEK counter2
CCN1CCN(C(c2ccccn2)c2c(NC(=O)c3ccccc3)sc(C)c2C)CC1 (stereo not given) | -0.5 | 6 | 17 | 0.9 | 2 | -1 | . | . | . | . | . | .
Cn1c(=O)c2c(nc(NCC3CCCO3)n2Cc2cccc(Br)c2)n(C)c1=O (stereo not given) | . | 5 | 5 | 0.9 | -7.6* | -34 | 0.011 | 0.0064 | 0.03 | 0.0071 | 0.02 | ?
CC(C)(C)c1ccc(-c2n[nH]c(=S)n2/N=C/c2ccncc2)cc1 | 0.0045 | 9 | 11 | 0.9 | 5.6* | 7 | 0.011 | 0.018* | 0.032 | 0.013* | ? | 0.011
Fc1ccc(-c2nnn3c2nc(NCc2ccccc2)c2ccccc23)cc1 | -0.15 | . | . | . | -1 | . | . | . | . | . | . | .
Cc1ccc(N/N=C/c2c(C)c(C#N)c(=O)n(C)c2O)cc1C | 2.1 | 69* | 80* | 0.3 | -3.9* | 27 | 0.01 | 0.0065 | 0.035 | ? | 0.019 | 0.011
CCC(=O)NC(=S)NNC(=O)COc1ccc(Br)cc1 | 0.55 | 48 | 74* | 0.5 | 7.6* | 24 | 0.0072 | 0.019* | 0.031 | 0.018* | ? | 0.015*
COc1ccc(C(=O)NNC(=O)C(=O)Nc2ccc(C)c(Cl)c2)cc1 | 0.1 | -8 | 33 | 1.1 | 47* | -14 | 0.01* | 0.067* | 0.054* | 0.057* | 0.06* | 0.051*
O=C(OC1CCc2ccccc2C1=O)c1ccccc1O (stereo not given) | . | 37 | 8 | 0.6 | -3.8* | 16 | 0.0087 | ? | 0.027* | 0.0075 | 0.013* | 0.011
CCOC(=O)Cc1csc(NC(=S)NC(=O)c2cc(OC)cc(OC)c2)n1 | -0.26 | 46 | -3 | 0.5 | 26* | -4 | 0.015* | 0.034* | 0.03 | 0.023* | 0.065* | 0.012*
CCOC(=O)c1ccc(NC(=O)CSc2nnc(CNc3ccc(OC)cc3)n2C)cc1 | -0.47 | 29 | 8 | 0.7 | 1.1 | -10 | . | . | . | . | . | .
Cc1ccsc1/C=N\NC(=O)c1ccc2c(c1)OCO2 | . | -2 | -3 | 1 | 5.9* | -48 | 0.0066 | 0.0063* | 0.027 | 0.011* | 0.02 | ?
COc1cc(C(=O)Nc2ccc(N3CCOCC3)cc2)ccc1OCc1c(C)noc1C | . | 15 | -2 | 0.8 | -0.013 | -12 | . | . | . | . | . | .
CCNC(=S)N/N=C/c1ccc(C#N)cc1 | -1.2 | 4 | -2 | 1 | -0.15 | -9 | . | . | . | . | . | .
O=S1(=O)C=C(SCc2ccc(F)cc2)Nc2ccccc21 | -1 | 12 | 8 | 0.9 | -4.3* | 3 | 0.0078 | 0.0063 | 0.028 | 0.0071 | 0.027* | 0.01
CCC(C)NC(=O)C(Cc1ccccc1)NS(=O)(=O)c1cccc2nsnc12 (stereo not given) | -0.1 | 7 | 12 | 0.9 | . | 8 | . | . | . | . | . | .
Cc1cc(Cl)ccc1Oc1nccc(N(C)C)c1C#N | . | 4 | 1 | 1 | . | 5 | . | . | . | . | . | .
COc1cc(NC(=O)c2cccc3c2C(=O)N(Cc2cccnc2)C3)cc(OC)c1OC | . | 13 | 5 | 0.9 | -0.074 | 0 | . | . | . | . | . | .
CCCCNC(=S)Nc1ccc(C(F)(F)F)cc1 | -1.2 | 20 | 1 | 0.8 | -1 | 34 | . | . | . | . | . | .
COc1ccc(N/C=C(\C(C)=O)c2ccc(OC)c(OC)c2)cc1OC | 0.12 | 14 | -5 | 0.9 | -1.1 | 13 | . | . | . | . | . | .
O=C(Cn1c(=O)sc2ccccc21)Nc1ccccc1 | -0.013 | 11 | 3 | 0.9 | 6.7* | 11 | 0.0064 | 0.0044 | 0.033 | 0.0078 | 0.02 | 0.01
Brc1ccccc1-c1nnc(COc2cccc3cccnc23)o1 | 0.92 | 23 | 2 | 0.8 | -3* | -8 | 0.0069 | 0.0062 | 0.031 | 0.0063 | 0.038* | 0.0096
CCC(C)Sc1cc(C(F)(F)F)c(C(=O)Nc2ccc(Cl)cc2)cn1 (stereo not given) | . | . | . | . | -0.061 | . | . | . | . | . | . | .
C=CCNC(=S)NNC(=O)c1cc(O)ccc1O | -0.39 | 34 | -7 | 0.7 | 0.21 | 7 | . | . | . | . | . | .
Cc1nn(Cc2c(F)c(F)c(F)c(F)c2F)c(C)c1NC(=O)c1ccc(COc2ccccc2Cl)o1 | . | 24 | 12 | 0.8 | -6.4* | 46 | 0.0073 | 0.0048 | 0.027 | 0.0079 | 0.015* | 0.011
CCN(c1ccccc1)S(=O)(=O)c1ccc(Cl)c(C(=O)N(CC2CCCO2)C2CCS(=O)(=O)C2)c1 (stereo not given) | -0.58 | -12 | 2 | 1.1 | -0.0048 | -6 | . | . | . | . | . | .
C=CCn1c(-c2ccc(Cl)cc2)c[nH]c1=S | -0.43 | 23 | -3 | 0.8 | 5.2* | 0 | ? | 0.029* | 0.034 | 0.011* | 0.026 | ?
Cc1cc(Nc2cccc(O)c2)c2ccccc2n1 | -0.28 | -2 | 8 | 1 | -0.25 | -3 | . | . | . | . | . | .
CCCSc1nc2c(cnn2-c2ccccc2)c(=O)[nH]1 | . | 4 | -7 | 1 | 2.6 | 13 | . | . | . | . | . | .
Cc1c(-c2ccccc2)oc2c(C(=O)OCC(=O)Nc3ccc(F)cc3)cccc2c1=O | . | 10 | -3 | 0.9 | -2 | 14 | . | . | . | . | . | .
COC(=O)c1cnc(Oc2c(Cl)cc(N)cc2Cl)cc1C(F)(F)F | -0.59 | . | . | . | -2 | . | . | . | . | . | . | .

Bioassay records (PubChem BioAssay)
